Experimental data as given in ChEMBL document CHEMBL3525931, “Stereoselective interaction of pantoprazole with ABCG2. II. In vitro flux analysis” (Drug Metab Dispos, 2012).

Legend:
[1] = biological target: T1, Broad substrate specificity ATP-binding cassette transporter ABCG2 (Rattus norvegicus, UniProt Q80W57); experiment: Observed permeability in MDCK2 cells expressing rat ABCG2 assessed as ABCG2-mediated apical to basolateral transport at 10 uM after 0.5 to 1 hrs by HPLC method; type: ADME, cell-based; conditions: mdck-ii
T1 sequence (Q80W57 whole entry): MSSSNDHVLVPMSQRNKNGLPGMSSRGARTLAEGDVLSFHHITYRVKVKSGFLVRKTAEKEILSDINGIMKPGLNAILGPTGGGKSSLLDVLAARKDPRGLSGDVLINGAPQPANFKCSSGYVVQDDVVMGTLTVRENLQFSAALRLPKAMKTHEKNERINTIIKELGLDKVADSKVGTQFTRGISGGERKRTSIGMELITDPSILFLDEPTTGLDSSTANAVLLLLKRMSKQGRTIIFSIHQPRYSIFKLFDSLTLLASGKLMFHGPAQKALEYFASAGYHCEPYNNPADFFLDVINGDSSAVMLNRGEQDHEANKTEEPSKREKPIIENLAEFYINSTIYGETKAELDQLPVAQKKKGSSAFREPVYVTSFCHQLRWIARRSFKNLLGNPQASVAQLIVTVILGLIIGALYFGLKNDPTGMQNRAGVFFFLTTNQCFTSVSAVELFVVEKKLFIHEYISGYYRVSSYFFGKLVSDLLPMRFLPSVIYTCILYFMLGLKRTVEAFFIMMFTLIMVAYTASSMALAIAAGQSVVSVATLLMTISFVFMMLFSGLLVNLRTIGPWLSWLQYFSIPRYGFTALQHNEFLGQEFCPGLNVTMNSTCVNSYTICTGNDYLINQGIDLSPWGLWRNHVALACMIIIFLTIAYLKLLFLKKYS
In short: (§1)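 Mock (empty pcDNA3.1) or rat Abcg2/human ABCG2-transfected MDCKII, G418-selected, seeded on 3.0-μm Transwell filters at 1.0×10^6 cells/well, grown 4 days to TEER >200 Ω·cm². Single isomer loaded apical or basolateral in serum-free Opti-MEM I with 0.2 μCi/ml [3H]mannitol, 37°C 5% CO2. Receiver sampled at 0.5 and 1 h. Quantified by HPLC-UV 290 nm. Permeability = initial rate/(area × donor concentration). Efflux ratio = B→A rate / A→B rate. n = 3, mean ± S.D.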

[2] = biological target: T2, Broad substrate specificity ATP-binding cassette transporter ABCG2 (Homo sapiens, UniProt Q9UNQ0); experiment: Observed permeability in MDCK2 cells expressing human ABCG2 assessed as ABCG2-mediated apical to basolateral transport at 10 uM after 0.5 to 1 hrs by HPLC method; type: ADME, cell-based; conditions: mdck-ii; in short: as §1
T2 sequence (Q9UNQ0 whole entry): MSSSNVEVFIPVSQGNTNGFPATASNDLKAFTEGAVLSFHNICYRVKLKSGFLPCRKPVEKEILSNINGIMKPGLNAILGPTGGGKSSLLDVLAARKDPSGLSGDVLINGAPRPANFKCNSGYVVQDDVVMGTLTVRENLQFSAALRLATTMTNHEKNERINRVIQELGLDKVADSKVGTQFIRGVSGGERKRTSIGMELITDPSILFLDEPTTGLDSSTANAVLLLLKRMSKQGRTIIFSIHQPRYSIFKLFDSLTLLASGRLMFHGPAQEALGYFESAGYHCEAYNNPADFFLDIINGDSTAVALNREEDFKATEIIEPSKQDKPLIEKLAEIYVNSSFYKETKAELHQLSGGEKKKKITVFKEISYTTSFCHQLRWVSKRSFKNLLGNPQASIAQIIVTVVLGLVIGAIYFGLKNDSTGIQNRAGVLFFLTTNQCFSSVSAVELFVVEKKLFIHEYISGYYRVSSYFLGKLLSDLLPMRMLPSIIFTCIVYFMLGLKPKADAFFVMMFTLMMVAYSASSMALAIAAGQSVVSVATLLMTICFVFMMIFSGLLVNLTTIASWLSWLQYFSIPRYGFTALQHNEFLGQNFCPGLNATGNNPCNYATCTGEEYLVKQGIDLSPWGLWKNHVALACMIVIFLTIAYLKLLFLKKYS

[3] = biological target: T2, Broad substrate specificity ATP-binding cassette transporter ABCG2; experiment: Observed permeability in MDCK2 cells expressing human ABCG2 assessed as ABCG2-mediated apical to basolateral transport at 200 uM after 0.5 to 1 hrs by HPLC method; type: ADME, cell-based; conditions: mdck-ii; in short: as §1
[4] = biological target: T2, Broad substrate specificity ATP-binding cassette transporter ABCG2; experiment: Observed permeability in MDCK2 cells expressing human ABCG2 assessed as ABCG2-mediated basolateral to apical transport at 3 uM after 0.5 to 1 hrs by HPLC method; type: ADME, cell-based; conditions: mdck-ii; in short: as §1
[5] = biological target: T2, Broad substrate specificity ATP-binding cassette transporter ABCG2; experiment: Observed permeability in MDCK2 cells expressing human ABCG2 assessed as ABCG2-mediated basolateral to apical transport at 30 uM after 0.5 to 1 hrs by HPLC method; type: ADME, cell-based; conditions: mdck-ii; in short: as §1
ABCG2 [6] = biological target: T3, ABCG2 (Homo sapiens, UniProt Q9UNQ0); experiment: Asymmetry efflux ratio in MDCK2 cells expressing human ABCG2 assessed as ABCG2-mediated drug transport ratio at 30 uM after 0.5 to 1 hrs by HPLC method; type: ADME, cell-based; in short: as §1
T3 sequence (Q9UNQ0 whole entry): T2 sequence (Q9UNQ0 whole entry)

ABCG2 [7] = biological target: T3, ABCG2; experiment: Asymmetry efflux ratio in MDCK2 cells expressing human ABCG2 assessed as ABCG2-mediated drug transport ratio at 50 uM after 0.5 to 1 hrs by HPLC method; type: ADME, cell-based; in short: as §1
ABCG2 [8] = biological target: T3, ABCG2; experiment: Asymmetry efflux ratio in MDCK2 cells expressing human ABCG2 assessed as ABCG2-mediated drug transport ratio at 200 uM after 0.5 to 1 hrs by HPLC method; type: ADME, cell-based; in short: as §1
[9] = biological target: T1, Broad substrate specificity ATP-binding cassette transporter ABCG2; experiment: Maximum drug transport rate in MDCK2 cells expressing rat ABCG2 assessed as ABCG2-mediated transport by HPLC method; type: ADME, cell-based; conditions: mdck-ii
In short: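 Kinetics came from the same Transwell bidirectional flux runs in rat Abcg2- or human ABCG2-MDCKII, with donor 3–200 μM single isomer. Cellular concentrations were predicted from a three-compartment model using PS_D from mock cells and PS_PC from mannitol. Apparent apical efflux permeability was fitted against predicted cellular concentration by saturable kinetics to give K_M and T_max.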

[10] = biological target: T1, Broad substrate specificity ATP-binding cassette transporter ABCG2; experiment: Observed permeability in MDCK2 cells expressing rat ABCG2 assessed as ABCG2-mediated apical to basolateral transport at 30 uM after 0.5 to 1 hrs by HPLC method; type: ADME, cell-based; conditions: mdck-ii; in short: as §1
[11] = biological target: T1, Broad substrate specificity ATP-binding cassette transporter ABCG2; experiment: Observed permeability in MDCK2 cells expressing rat ABCG2 assessed as ABCG2-mediated apical to basolateral transport at 50 uM after 0.5 to 1 hrs by HPLC method; type: ADME, cell-based; conditions: mdck-ii; in short: as §1
[12] = biological target: T1, Broad substrate specificity ATP-binding cassette transporter ABCG2; experiment: Observed permeability in MDCK2 cells expressing rat ABCG2 assessed as ABCG2-mediated basolateral to apical transport at 10 uM after 0.5 to 1 hrs by HPLC method; type: ADME, cell-based; conditions: mdck-ii; in short: as §1
[13] = biological target: T1, Broad substrate specificity ATP-binding cassette transporter ABCG2; experiment: Observed permeability in MDCK2 cells expressing rat ABCG2 assessed as ABCG2-mediated basolateral to apical transport at 200 uM after 0.5 to 1 hrs by HPLC method; type: ADME, cell-based; conditions: mdck-ii; in short: as §1
[14] = Observed permeability in MDCK2 cells assessed as basolateral to apical transport at 3 uM after 0.5 to 1 hrs by HPLC method; type: ADME, cell-based, Canis lupus familiaris; conditions: dog, mdck-ii; in short: as §1
[15] = Observed permeability in MDCK2 cells assessed as basolateral to apical transport at 3 to 200 uM after 0.5 to 1 hrs by HPLC method; type: ADME, cell-based, Canis lupus familiaris; conditions: dog, mdck-ii; in short: as §1
[16] = Asymmetry efflux ratio in MDCK2 cells assessed as drug transport ratio at 10 uM after 0.5 to 1 hrs by HPLC method; type: ADME, cell-based, Canis lupus familiaris, MDCK-II; conditions: dog, MDCK; in short: as §1
[17] = Asymmetry efflux ratio in MDCK2 cells assessed as drug transport ratio at 30 uM after 0.5 to 1 hrs by HPLC method; type: ADME, cell-based, Canis lupus familiaris, MDCK-II; conditions: dog, MDCK; in short: as §1

Row | Papp [1] | Papp [2] | Papp [3] | Papp [4] | Papp [5] | efflux ratio at 30 µM (ABCG2 [6]) | efflux ratio at 50 µM (ABCG2 [7]) | efflux ratio at 200 µM (ABCG2 [8]) | Drug transport [9] | Papp [10] | Papp [11] | Papp [12] | Papp [13] | Papp [14] | Papp [15] | efflux ratio at 10 µM [16] | efflux ratio at 30 µM [17] | Structure (SMILES)
1 | 30.1 uL/hr/cm2 | 31.6 uL/hr/cm2 | 132 uL/hr/cm2 | 254 uL/hr/cm2 | 211 uL/hr/cm2 | 3.12 | 1.44 | 1 | 2.49 nmol/hr.cm2 | 92.5 uL/hr/cm2 | 109 uL/hr/cm2 | 224 uL/hr/cm2 | 136 uL/hr/cm2 | 120 uL/hr/cm2 | 127 uL/hr/cm2 | 1.06 | 1.07 | COc1ccnc(C[S@+]([O-])c2nc3cc(OC(F)F)ccc3[nH]2)c1OC
2 | 20.9 uL/hr/cm2 | 42.2 uL/hr/cm2 | 126 uL/hr/cm2 | 258 uL/hr/cm2 | 240 uL/hr/cm2 | 5.5 | 2.45 | 1.42 | 7.86 nmol/hr.cm2 | 33.5 uL/hr/cm2 | 79.1 uL/hr/cm2 | 229 uL/hr/cm2 | 162 uL/hr/cm2 | 117 uL/hr/cm2 | 126 uL/hr/cm2 | 1.07 | 1.06 | COc1ccnc(C[S@@+]([O-])c2nc3cc(OC(F)F)ccc3[nH]2)c1OC
